Measured values as given in the EternaBench riboswitch data.

Tested on: MS2 coat protein
Test: apparent Kd, MS2 coat protein; higher = weaker binding; RNA-MaP array; FMN 200 µM where present
Summary of the method: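 Stalled E. coli RNA polymerase transcribed each design on Illumina sequencing-chip clusters. The clusters were titrated with SNAP-549-labelled MS2 coat protein, starting at 0.7 or 1.5 nM and doubling up to 3 µM, first without ligand and then with constant ligand, in 100 mM Tris-HCl pH 7.5, 80 mM KCl, 4 mM MgCl2, BSA, DTT, yeast tRNA and Tween-20. Green signal was normalised to red-channel RNA signal and to the control-cluster median Fmax. The apparent Kd is the median of filtered binding-curve fits made for each cluster.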

[1] = designed as: OFF switch for flavin mononucleotide, no ligand
[2] = ligand present: flavin mononucleotide, designed as: OFF switch for flavin mononucleotide
[3] = designed as: ON switch for flavin mononucleotide, no ligand
[4] = ligand present: flavin mononucleotide, designed as: ON switch for flavin mononucleotide

Row | Sequence | apparent Kd [1] [nM] | apparent Kd [2] [nM] | apparent Kd [3] [nM] | apparent Kd [4] [nM]
1 | UAUAUGUCAGGAUAUCGAUUGGAAUGGAAUUUAGUUCUGGUUGAGAAGGGACAUGAGGAUCACCCAUGUUUUUC | 35.5 | 213 | – | –
2 | UAUAUGUCAGGAUAUUAGUAGUGGACGAAUAAGACUACUGCUGAGAAGGGACAUGAGGAUCACCCAUGUUCCUC | 20.2 | 172 | – | –
3 | UAUGACAUGAGGAUCACCCAUGUCAGCGAGAAAUGAGAGUCACAGGAUAUGUUUUCGGCCGGCAGACAGAAGGGUGACCCUCCG | – | – | 7.33 | 6.74
4 | UAUGUUUUAGGAUAUUGUACUGCUGACAUGAGGAUCACCCAUGUAUGCUAACUCGGUUGUCGAGAAGGAGAAUAUG | 59.4 | 44.2 | – | –
5 | UAUUAACACGAAGGAUAUGGUUACAUGAGGAUCACCCAUGUAUGUAUAUUGAUCCAGAUUUUUGACCAGAAGGUCGUGAGUAAA | 108 | 285 | – | –
6 | UAUUAACAUGUAGGAUAUCUGCACGAUUAGUGCAGAGAAGGACAUGAGGAUCACCCAUGUAGAUCAUAAUAAUUUAAUUUAAUU | 133 | 422 | – | –
7 | UAUUAGUAAGGAUAUCUCGUCAUGGACGUGAGUCCAUGACGAGAGAAGGUACAUGAGGAUCACCCAUGUCUAUU | 18.1 | 19.4 | – | –
8 | UAUUAGUGAGGAUAUGAGUCGUAGAACAAUAGUACUACGUCUCAGAAGGUACAUGAGGAUCACCCAUGUUUCUC | 20 | 23.8 | – | –
9 | UAUUAUCACGAAGGAUAUGCUUACAUGAGGAUCACCCAUGUAUGUAUAUUGAUCCAGCGUAUUGAGCAGAAGGUCGUGAGUAAA | 21.8 | 75.8 | – | –
10 | UAUUAUGUCAGAGGAUAUAUAAAUAAAUUUAUAACAUGAGGAUCACCCAUGUACUUUAGUAUGAGGUAGAAGGUUGAUAAGAUA | – | – | 45.4 | 26.8
11 | UAUUCAUUCAGAGGAUAUUGUUUAUCUCUAUUUCAAGAAGGCUGAUUUUACUACUUACUUAUGAAACAUGAGGAUCACCCAUGU | – | – | 25.6 | 17.5
12 | UAUUGAUAAUAUCUUCACAUGAGGAUCACCCAUGUCGCUCGACAGGAUAUAUUUUAUUUGUUUAAGUAGAAGGGUCGCAGAUUU | – | – | 165 | 142
13 | UAUUUAUAAUAUUUUAACAUGAGGAUCACCCAUGUCGCUAGACAGGAUAUAUUUUAUUUGUUUAAGUAGAAGGGUCAUAGAUUU | – | – | 175 | 145
14 | UCAAAGAGAUCGAACGGGAGGCGUAAGGAUAUGCACAUGAGGAUCACCCAUGUCUACGAAAGUAGGCAGAAGGUACGCGGGAUU | – | – | 253 | 30.6
15 | UCAAAGCCAUUUUGGCGAGUCACAUGAGGAUCACCCAUGUAACAGGAUAUCGAUUGGCUUCCCGGCGAGAAGGGUUACUAGGGA | 10.8 | 15.5 | – | –
16 | UCAAGUAUGUAGGAUAUCGAUGUCGAAAGACAUCGAGAAGGACGUACAUGAGGAUCACCCAUGUAACUUGCAUG | 296 | 270 | – | –
17 | UCACGGGAUUGAGGAUAUAUUUAAAUUUUUACAAUAGAAGGCAAAUUUUUAGUUUUUUCACUUUACAUGAGGAUCACCCAUGUU | 28.8 | 24.5 | – | –
18 | UCACGUCACCAAGGAUAUACCCGAAGAUCCAUGGUAGAAGGUGGUGACAUGAGGAUCACCCAUGUCCGCGCGGACAAGUGUGUU | 118 | 26.7 | – | –
19 | UCAGAGGCUGACAUGAGGAUCACCCAUGUUAGAUUGUUAUGUCAGGAUAUUAUCUGGCAACCAGAUGAGAAGGGACCCUCUGUG | – | – | 22 | 7.67
20 | UCAUAAGAACAAGGAUAUCAAUAAAAUAUAAAUGCUACAUGAGGAUCACCCAUGUUUUAGCAUGGUGAGAAGGUGUAUUUACGG | – | – | 67.8 | 42.5
21 | UCAUGAAGGGCAGGAUAUGGACAUGAGGAUCACCCAUGUACAUGGGAUUAUAUACUGAAUUUAUACUAGAAGGGUUACAUAAAU | 31 | 18.1 | – | –
22 | UCAUGCAUAGCGAUAUGAUCGAGAGAUCAUGUCGCUAAAUUUAGAAGGACAUGAGGAUCACCCAUGUAGGAUAUGGGAGCAUGG | – | – | 292 | 31.9
23 | UCAUUAGCGGGCGGGUCGGUUGGACAUGAGGAUCACCCAUGUAGAAGGACCGGUGGACUCCGGCGGUAGGAUAUACAUUUGGUG | 22 | 30.7 | – | –
24 | UCAUUAUAAAUCCAUCAUAACUACAUGAGGAUCACCCAUGUGCAGGAUAUCGAUGGUUUAACUAUCGAGAAGGGCAAUUACAGA | 31.9 | 72.1 | – | –
25 | UCAUUUAAUACAGGAUAUGUUAGUAUACAGUUGAUUGGUUAUUACAUAAUAACAGAAGGGUAGAACAUGAGGAUCACCCAUGUA | – | – | 254 | 131
26 | UCAUUUAUCACAGGAUAUAUUAGUAUACAGUUGUUUGGCUCUUACAUAUUAAUAGAAGGGUGAAACAUGAGGAUCACCCAUGUA | – | – | 621 | 224
27 | UCAUUUCAGUUAGGAUAUUAAAACAUGACGAUACAUGAGGAUCACCCAUGUUAAGAAGGAACUAAUACAUAUAAUGCAAUGUUC | 15.9 | 13.2 | – | –
28 | UCCACUGCUGAGAAGGGAUACGUGUGGUUCGCAUCAGGAUAUCGAUACAGUGCAGCAUGAGGACAUGAGGAUCACCCAUGUAUU | – | – | 24.6 | 13.4

Row | Sequence | apparent Kd [1] [nM] | apparent Kd [2] [nM] | apparent Kd [3] [nM] | apparent Kd [4] [nM]
29 | UCCGAAUCGUAGAAGGGUGACAUGAGGAUCACCCAUGUGCAGCAGCCGUGAACGGCCAUGCUGCCACAGGAUAUACGAUGGAGU | – | – | 41.1 | 56.2
30 | UCCUCUUUGAAGAAGGCGUGGUUAUGCAAGCCGCGAGGAUAUUCACAUGAGGAUCACCCAUGUGGAUUUCAGUCCGCUCAAAAC | 11.9 | 61.8 | – | –
31 | UCCUGACCGAGAGGUAGGAGUGGUAGAAGGCGACCGGUGCCAGAUGACAUGAGGAUCACCCAUGUCGAGGAUAUACCACAGAAU | 7.45 | 14.1 | – | –
32 | UCCUUGUCCUGAGGAUAUCCGCGGUUCCCAAAAGGAGAAGGCAGGACAUGAGGAUCACCCAUGUACCCAGAAAACGUGCAGAGU | 36.8 | 313 | – | –
33 | UCCUUGUCCUGAGGAUAUCCGUGGUUCCCGAAAGGAGAAGGCAGGACAUGAGGAUCACCCAUGUACCCAGAUAUCGUACAGAGA | 50.4 | 360 | – | –
34 | UCGAGCAGGGAAUGGUCGCUGAAGUAGGAUAUCCGCGUGGCCGUCCACAUGAGGAUCACCCAUGUGGAGAAGGGCUACAGCGAA | 6.07 | 6.58 | – | –
35 | UCGAUAAGGAGAGGAUAUGGACAUGAGGAUCACCCAUGUACAUGGGAAUAUAUACUGAAUUUUUACUAGAAGGCUUACAUAUUU | 16.7 | 13.6 | – | –
36 | UCGCCACAUGAGGAUCACCCAUGUCAGGAUAUCUAGAUGCGUCUUGAGCUCAAGCGCUGGAGAAGGGAUUGGGU | 235 | 67.5 | – | –
37 | UCGCGGGAGCAGAAGGGAUAGGCCUAUUGUCGUGAGGUCUACACUUAACAUGAGGAUCACCCAUGUCAGGAUAUGCCCACGCGA | 4.68 | 4.64 | – | –
38 | UCGCUGCGAGGAUAUACGUGCGCGCGCUUUCGUUUGCGCGUACAUGAGGAUCACCCAUGUAGAAGGCGCGCUGC | 16.2 | 15.8 | – | –
39 | UCGGUUACAUGAGGAUCACCCAUGUCUCGGGCCCUAUUUAGCAGAAGGCCAGCUGGGCUACGGAUGGAGGAUAUGCUUAUGGCC | – | – | 147 | 36.5
40 | UCGUAUAAGGGCAUUACACAUGAGGAUCACCCAUGUACGUUAGAGGAUAUGCAUUCCAGUCGAACGUAGAAGGCUAGAGAAGGG | 118 | 117 | – | –
41 | UCGUAUAAGGGCAUUACACAUGAGGAUCACCCAUGUACGUUAGAGGAUAUGCAUUUCAGUUGAACGUAGAAGGCUAGAGAAGGG | 117 | 103 | – | –
42 | UCGUGAAGGACAGGAUAUGGACAUGAGGAUCACCCAUGUACAUGGGAAUAUAUACUGAAUUUAUACUAGAAGGGUUACAUAAAU | 27.4 | 16.7 | – | –
43 | UCGUGAAGGACAGGAUAUGGACAUGAGGAUCACCCAUGUACAUGGGAAUAUAUACUGAAUUUGUACUAGAAGGGUUACAUAAAU | 26.1 | 20.1 | – | –
44 | UCGUGUAUAGAGGAUAUAUUAUUUUUUUUAACAAUAGAAGGCUAAACAUGAGGAUCACCCAUGUAUUUUUUUUU | 31.4 | 44 | – | –
45 | UCGUUUAUACAAGGAUAUCAAUUUUAGCUUAAUUCAACAUGAGGAUCACCCAUGUAACUAUGGAGUGAGAAGGUGUAAUGGCUU | – | – | 522 | 222
46 | UCUAAUUAAAAUGAUUCAUCAACACAGGAUAUACCCGCAACAUGAGGAUCACCCAUGUAGGCCCGGUAGAAGGGUGCUUGGGAG | – | – | 20.5 | 6.9
47 | UCUCGACAUGAGGAUCACCCAUGUCAGGAUAUUGUAUUGGAGGUUUUUUACCUUAUGGCAAGAAGGGAUGUGUG | 20.6 | 21.6 | – | –
48 | UCUGUUUUGCGAGGAUAUCGACCAUUCCUCUUAACAUGAGGAUCACCCAUGUGCUAAUCCUACAACGAGAAGGCGCUCAUACUC | 250 | 348 | – | –
49 | UCUUAACAUGAGGAUCACCCAUGUGAGGAUAUGAUGCAGCAGUGGUCUACGCUGUGCAUCAGAAGGUACAUGGG | 23 | 20.1 | – | –
50 | UCUUAUUGCAAGGAUAUGCUAUUUAUUUUUUUUGCAGAAGGUGCAACAUGAGGAUCACCCAUGUUUCCGGGCAU | 19.2 | 42.7 | – | –
51 | UGAAAACAUGAGGAUCACCCAUGUCUAGGAGAUCGAGGAUAUGGGCCGGCACUAGGCGGGCCAGAAGGCGAAAAGU | – | – | 60.8 | 26.6
52 | UGAACCUUCACAGGAUAUCAUGCGAAAAUUGCGUGAGAAGGGUGAAUAUGGUGUUCAUAGUUGCACAUGAGGAUCACCCAUGUA | – | – | 191 | 128
53 | UGAAUGGUGAUAGGAUAUACAUGAGGAAUCCUCGUAGAAGGAUCACGACAUGAGGAUCACCCAUGUAGCCGUCCGUAGACGGCC | – | – | 227 | 470
54 | UGACCCAUGACAUGAGAUGACAUGAGGAUCACCCAUGUUUACAAGGAUAUGUUGAUGAAACAUCAACAGAAGGUGUAAUGGGAU | 53.7 | 385 | – | –
55 | UGACUAGCAAUGUAUCGAAAGAUCACAUGAGGAUCACCCAUGUAGGAUAUGAGCAGAAAAUCUGCUCAGAAGGACAUGCUAGUC | 5.88 | 6.04 | – | –
